# Reference: ChEMBL document CHEMBL3351736, “A promising camptothecin derivative: Semisynthesis, antitumor activity and intestinal permeability” (Eur J Med Chem, 2014)
# Activity calls are given as the source filed them. The rule behind the calls is not given here.
# Experiments:
# [1] = Effective permeability from apical to basolateral side in human Caco2 cells at 50 uM after 15 to 90 mins by HPLC analysis; format: ADME, cell-based; settings: Caco-2, read-out: Peff
# How it was run: (§1)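 Caco-2 monolayers grown 19-22 days on polycarbonate transwell inserts (4.2 cm², 0.4 µm pore) at 37 °C, 5% CO2; TEER checked before and after each run. Compound added to donor side at 37 °C, 50 rpm. Receiver sampled at 15, 30, 60 and 90 min; donor sampled at start and end. HPLC analysis. Sodium azide, when used, placed on both sides. Three independent experiments.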
# [2] = test system: Small intestine; experiment: Effective permeability in Wistar rat small intestine assessed as absorption rate coefficient at 50 uM measured after 5 mins in every 5 min interval up to 30 mins; format: ADME, tissue-based
# How it was run: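 Male Wistar rats fasted 2 h with water available, then anaesthetised with diazepam (1.67 mg/kg), ketamine (50 mg/kg) and atropine (1 mg/kg) and kept at 37°C on a heated surface. In situ intestinal perfusion. Perfusate sampled from 5 min at 5 min intervals up to 30 min. Absorption rate constant (Ka) and Peff derived.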
# [3] = Effective permeability in Wistar rat small intestine at 50 uM measured after 5 mins in every 5 min interval up to 30 mins; format: ADME, tissue-based; settings: not told, read-out: Peff
# How it was run: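 In situ intestinal perfusion in male Wistar rats fasted 2 h with water allowed. Anaesthesia with diazepam (1.67 mg/kg), ketamine (50 mg/kg) and atropine (1 mg/kg); animals kept at 37 °C. Perfusate sampled every 5 min from 5 to 30 min; absorption rate constant and Peff derived.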
# [4] = test system: A-375; experiment: Induction of apoptosis in human A375 cells assessed as inhibition of DNA synthesis at 0.8 to 1.6 uM after 24 hrs by BrdU staining-based ELISA; format: functional, cell-based
# How it was run: (§2)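 BrdU colorimetric cell proliferation ELISA. Cells seeded at 25,000 per well, compounds added 24 h after seeding and incubated 24 h. Cells fixed and the immunoassay run per kit. Absorbance read at 370-492 nm over 3 intervals of 5 min; absorbance difference proportional to BrdU incorporation. Mean of three separate experiments in triplicate, compared with untreated control.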
# [5] = test system: HeLa; experiment: Cytotoxicity against human HeLa cells after 24 hrs by MTT assay; format: functional, cell-based
# How it was run: (§3)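 Cells seeded at 25000 per well and held 24 h at 37 °C in 5% CO2. Medium was then renewed and compounds added at increasing concentrations (DMSO 0.1%, or water for topotecan) for 24 h. MTT solution (5 mg/mL) was added for 3 h at 37 °C, then absorbance read at 570 nm, corrected at 630 nm. IC50 in µM.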
# [6] = test system: A-375; experiment: Induction of apoptosis in human A375 cells assessed as p53 phosphorylation at Ser15 by Western blotting analysis; format: functional, cell-based
# How it was run: (§4)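 Cells treated 24 h. About 10^6 cells lysed on ice 15 min in Hepes pH 7.4/Triton X-100 buffer with phosphatase and protease inhibitors, then spun 13,000 × g. 30 µg protein run on 12% SDS-PAGE and blotted to nitrocellulose. Primary anti-phospho-p53 (Ser15) and anti-p53 at 1:1000 for 2 h at room temperature, then HRP secondary and ECL densitometry. Results referred to untreated control.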
# [7] = test system: MDA-MB-231; experiment: Cytotoxicity against human MDA-MB-231 cells after 24 hrs by MTT assay; format: functional, cell-based; settings: MDA-MB-231, 24 h; how it was run: as §3
# [8] = test system: MDA-MB-231; experiment: Induction of apoptosis in human MDA-MB-231 cells assessed as inhibition of DNA synthesis after 24 hrs by BrdU staining-based ELISA; format: functional, cell-based
# How it was run: (§5)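 Cells seeded at 25,000/well; compounds added 24 h after seeding at a range of concentrations and incubated 24 h. Cells fixed, then colorimetric BrdU-incorporation ELISA. Absorbance read at 370-492 nm over 3 intervals of 5 min. Mean of three separate experiments with triplicate samples.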
# [9] = test system: Jurkat; experiment: Cytotoxicity against human Jurkat cells after 24 hrs by MTT assay; format: functional, cell-based; how it was run: as §3
# [10] = test system: HeLa; experiment: Induction of apoptosis in human HeLa cells assessed as p53 phosphorylation at Ser15 by Western blotting analysis; format: functional, cell-based; how it was run: as §4
# [11] = test system: A-375; experiment: Cytotoxicity against human A375 cells after 24 hrs by MTT assay; format: functional, cell-based; settings: A-375, 24 h; how it was run: as §3
# [12] = test system: HeLa; experiment: Induction of apoptosis in human HeLa cells assessed as inhibition of DNA synthesis after 24 hrs by BrdU staining-based ELISA; format: functional, cell-based; how it was run: as §5
# [13] = test system: MDA-MB-231; experiment: Induction of apoptosis in human MDA-MB-231 cells assessed as inhibition of DNA synthesis at 0.8 to 1.6 uM after 24 hrs by BrdU staining-based ELISA; format: functional, cell-based; how it was run: as §2
# [14] = test system: A-375; experiment: Induction of apoptosis in human A375 cells assessed as inhibition of DNA synthesis after 24 hrs by BrdU staining-based ELISA; format: functional, cell-based; how it was run: as §5
# [15] = test system: HeLa; experiment: Induction of apoptosis in human HeLa cells assessed as inhibition of DNA synthesis at 0.8 to 1.6 uM after 24 hrs by BrdU staining-based ELISA; format: functional, cell-based; how it was run: as §2
# [16] = test system: MDA-MB-231; experiment: Induction of apoptosis in human MDA-MB-231 cells assessed as p53 phosphorylation at Ser15 by Western blotting analysis; format: functional, cell-based; how it was run: as §4
# [17] = test system: Caco-2; experiment: Induction of apoptosis in human Caco2 cells assessed as vital cells at 0.5 uM after 24 hrs by Annexin V/propidium iodide staining-based flow cytometric analysis (reference value: 96.67 +/- 1.02%); format: functional
# [18] = test system: Caco-2; experiment: Induction of apoptosis in human Caco2 cells assessed as late apoptotic cells at 0.05 uM after 48 hrs by Annexin V/propidium iodide staining-based flow cytometric analysis (reference value: 2.20 +/- 0.77%); format: functional
# [19] = test system: Caco-2; experiment: Induction of apoptosis in human Caco2 cells assessed as early apoptotic cells at 0.05 uM after 48 hrs by Annexin V/propidium iodide staining-based flow cytometric analysis (reference value: 0.72 +/- 0.03%); format: functional
# [20] = test system: Caco-2; experiment: Induction of apoptosis in human Caco2 cells assessed as early apoptotic cells at 0.05 uM after 24 hrs by Annexin V/propidium iodide staining-based flow cytometric analysis (reference value: 0.72 +/- 0.03%); format: functional
# [21] = test system: Caco-2; experiment: Induction of apoptosis in human Caco2 cells assessed as necrotic cells at 0.5 uM after 24 hrs by Annexin V/propidium iodide staining-based flow cytometric analysis (reference value: 0.41 +/- 0.02%); format: functional
# [22] = test system: Caco-2; experiment: Induction of apoptosis in human Caco2 cells assessed as late apoptotic cells at 0.05 uM after 24 hrs by Annexin V/propidium iodide staining-based flow cytometric analysis (reference value: 2.20 +/- 0.77%); format: functional
# [23] = test system: Caco-2; experiment: Induction of apoptosis in human Caco2 cells assessed as early apoptotic cells at 0.5 uM after 24 hrs by Annexin V/propidium iodide staining-based flow cytometric analysis (reference value: 0.72 +/- 0.03%); format: functional
# [24] = test system: Caco-2; experiment: Induction of apoptosis in human Caco2 cells assessed as vital cells at 0.05 uM after 24 hrs by Annexin V/propidium iodide staining-based flow cytometric analysis (reference value: 96.67 +/- 1.02%); format: functional
# [25] = test system: Caco-2; experiment: Induction of apoptosis in human Caco2 cells assessed as vital cells at 0.05 uM after 48 hrs by Annexin V/propidium iodide staining-based flow cytometric analysis (reference value: 96.67 +/- 1.02%); format: functional
# [26] = test system: Caco-2; experiment: Induction of apoptosis in human Caco2 cells assessed as late apoptotic cells at 0.5 uM after 24 hrs by Annexin V/propidium iodide staining-based flow cytometric analysis (reference value: 2.20 +/- 0.77%); format: functional
# [27] = Permeability from basolateral to apical side in human Caco2 cells at 5 to 50 uM after 15 to 90 mins by HPLC analysis; format: ADME, cell-based; settings: caco-2, 50 µM; how it was run: as §1
# [28] = test system: Caco-2; experiment: Induction of apoptosis in human Caco2 cells assessed as vital cells at 0.5 uM after 48 hrs by Annexin V/propidium iodide staining-based flow cytometric analysis (reference value: 96.67 +/- 1.02%); format: functional
# [29] = test system: Caco-2; experiment: Induction of apoptosis in human Caco2 cells assessed as early apoptotic cells at 0.5 uM after 48 hrs by Annexin V/propidium iodide staining-based flow cytometric analysis (reference value: 0.72 +/- 0.03%); format: functional
# [30] = Cytotoxicity against human Caco2 cells after 24 hrs by MTT assay; format: functional, cell-based; settings: Caco-2, 24 h
# [31] = test system: Caco-2; experiment: Induction of apoptosis in human Caco2 cells assessed as necrotic cells at 0.5 uM after 48 hrs by Annexin V/propidium iodide staining-based flow cytometric analysis (reference value: 0.41 +/- 0.02%); format: functional
# [32] = test system: Caco-2; experiment: Induction of apoptosis in human Caco2 cells assessed as late apoptotic cells at 0.5 uM after 48 hrs by Annexin V/propidium iodide staining-based flow cytometric analysis (reference value: 2.20 +/- 0.77%); format: functional
# [33] = test system: Caco-2; experiment: Induction of apoptosis in human Caco2 cells assessed as necrotic cells at 0.05 uM after 24 hrs by Annexin V/propidium iodide staining-based flow cytometric analysis (reference value: 0.41 +/- 0.02%); format: functional
# [34] = test system: Caco-2; experiment: Induction of apoptosis in human Caco2 cells assessed as necrotic cells at 0.05 uM after 48 hrs by Annexin V/propidium iodide staining-based flow cytometric analysis (reference value: 0.41 +/- 0.02%); format: functional
# [35] = Permeability from apical to basolateral side in human Caco2 cells at 5 to 50 uM after 15 to 90 mins by HPLC analysis; format: ADME, cell-based; settings: caco-2, 50 µM; how it was run: as §1
# [36] = Effective permeability from apical to basolateral side in human Caco2 cells at 50 uM after 15 to 90 mins by HPLC analysis in presence of sodium azide; format: ADME, cell-based; settings: Caco-2, with sodium azide, read-out: Peff; how it was run: as §1
# [37] = species on record: Homo sapiens; experiment: Activity at Pgp transporter (unknown origin)
# [38] = Effective permeability from basolateral to apical side in human Caco2 cells at 50 uM after 15 to 90 mins by HPLC analysis; format: ADME, cell-based; settings: Caco-2, read-out: Peff; how it was run: as §1
# [39] = Effective permeability from basolateral to apical side in human Caco2 cells at 50 uM after 15 to 90 mins by HPLC analysis in presence of sodium azide; format: ADME, cell-based; settings: Caco-2, with sodium azide, read-out: Peff; how it was run: as §1
SMILES,Papp A→B at 50 µM [1] [nm/s],Ka [2] [h⁻¹],"Papp at 5 min, 50 µM [3] [nm/s]",Activity [4],IC50 [5] [µM],Activity [6],IC50 [7] [µM],IC50 [9] [µM],Activity [10],IC50 [11] [µM],Activity [13],Activity [15],Activity [16],Activity [17] [%],Activity [18] [%],Activity [19] [%],Activity [20] [%],Activity [21] [%],Activity [22] [%],Activity [23] [%],other results
COCCc1ccc(OCC(O)CNC(C)C)cc1 (centres undefined) [METOPROLOL],230,2.3,553,–,–,–,–,–,–,–,–,–,–,–,–,–,–,–,–,–,–
CC[C@@]1(O)C(=O)OCc2c1cc1n(c2=O)Cc2cc3c([N+](=O)[O-])cccc3nc2-1 [RUBITECAN],–,–,–,Active,0.343,Active,0.479,0.128,inactive,0.138,Active,Active,Active,–,–,–,–,–,–,–,inhibition [8]: Dose-dependent effect; inhibition [12]: Dose-dependent effect; inhibition [14]: Dose-dependent effect
CC[C@@]1(O)C(=O)OCc2c1cc1n(c2=O)Cc2cc3ccccc3nc2-1 [CAMPTOTHECIN],78.8,3.02,748,Active,0.42,Active,0.342,0.11,inactive,0.187,Active,Active,Active,81.62,41.38,3.18,15.22,3.04,1.4,1.64,Activity [24]: 83.26%; Activity [25]: 51.12%; Activity [26]: 13.7%; permeability [27]: permeable; Activity [28]: 36.98%; Activity [29]: 4.1%; IC50 [30]: 0.131 µM; Activity [31]: 2.76%; Activity [32]: 56.16%; Activity [33]: 0.12%; Activity [34]: 4.32%; permeability [35]: permeable
CC[C@@]1(O)C(=O)OCc2c1cc1n(c2=O)Cc2cc3c4c(ccc3nc2-1)OCOC4,100,3.78,938,Active,0.345,Active,0.476,0.124,inactive,0.186,Active,Active,Active,47.78,33.54,3.56,11.8,1.18,24.72,8.16,Activity [24]: 61.56%; Activity [25]: 57%; Papp A→B at 50 µM [36]: 80.5 nm/s; Activity [37]: inactive; Activity [26]: 42.88%; permeability [27]: permeable; Activity [28]: 37.04%; Activity [29]: 3.68%; Papp B→A at 50 µM [38]: 98.4 nm/s; IC50 [30]: 0.104 µM; Activity [31]: 3.2%; Activity [32]: 56.08%; Activity [33]: 1.92%; Activity [34]: 5.9%; permeability [35]: permeable; Papp B→A at 50 µM [39]: 97.3 nm/s
